A selection: hits, their analogues and other compounds. The true share with any hit is near 2.1%.
p97 inhibitor: inhibitors of human p97 ATPase; P55072; recombinant p97 ATPase, Kinase-Glo ATP luminescence, 3 h; inhibition, % at 8 µM; 0.42% of 220,000 active; in the data active means inhibition above about 15%
TbHK1 inh: T. brucei hexokinase 1 inhibition | 0.11% of 220,000 active | AID 1430 | recombinant TbHK1, G6PDH-coupled NADH A340 | inhibition, % at 10 µM;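 active means inhibition of 50% or more in the single-dose primary screen; inactive means inhibition below 50%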
Runt-SMMHC FRET: Runt domain-CBFb-SMMHC interaction inhibition; Q01196+Q13951; Cerulean-Runt/Venus-CBFb-SMMHC FRET ratio 530/480, 1 h; inhibition, % at 20 µM; 0.74% of 220,000 active; AID 1434;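 active means mean inhibition across duplicate retests at 20 µM reaching about 50%, limit read from the data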;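 further: inhibitors lower the FRET ratio by blocking Runt binding to CBFb-SMMHC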
Hck Nef HTS: inhibitors of human Hck kinase activated by Nef; 0.68% of 220,000 active; Recombinant Hck-YEEI plus Nef, Z-Lyte FRET kinase assay; AID 463187; P08631; inhibition, % at 20 µM;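 active means Hck-Nef kinase inhibition above about 50%, limit read from the data; inactive means inhibition below that limit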
Target sequence (P08631 whole entry, looked up): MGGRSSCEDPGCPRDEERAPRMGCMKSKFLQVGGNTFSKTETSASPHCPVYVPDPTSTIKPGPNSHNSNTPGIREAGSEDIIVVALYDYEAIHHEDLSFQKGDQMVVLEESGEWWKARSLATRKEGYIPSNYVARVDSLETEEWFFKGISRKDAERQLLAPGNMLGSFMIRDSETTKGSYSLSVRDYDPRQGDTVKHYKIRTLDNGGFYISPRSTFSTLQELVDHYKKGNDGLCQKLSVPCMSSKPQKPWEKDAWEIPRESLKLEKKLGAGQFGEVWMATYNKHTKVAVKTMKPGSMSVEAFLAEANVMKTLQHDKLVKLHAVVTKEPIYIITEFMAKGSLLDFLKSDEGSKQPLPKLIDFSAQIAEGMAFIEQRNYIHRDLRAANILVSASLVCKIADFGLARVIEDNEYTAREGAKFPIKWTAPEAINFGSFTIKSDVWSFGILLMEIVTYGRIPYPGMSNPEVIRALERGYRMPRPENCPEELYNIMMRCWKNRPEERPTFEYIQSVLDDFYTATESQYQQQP
Runt-CBFb FRET: inhibitors of human RUNX1 Runt domain binding to CBFb; Q01196+Q13951; Cerulean-Runt/Venus-CBFb FRET ratio 530/480, 1 h; inhibition, % at 20 µM; 0.46% of 220,000 active;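 active means inhibition over about 50% at 20 µM in the single-dose screen, limit read from the data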
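Measured by: fluorescence energy transfer, 422 nm excitation, 530/480 nm emission; test system: Cerulean-tagged RUNX1 Runt domain (FRET donor) fusion protein; buffer or medium: Tris pH 7.5 buffer with BSA; compound: one dose, 20 µM compound, 1% DMSO; times: two 1 h room-temperature incubations shielded from light; benchmarks: unlabeled CBFb 5 µM, positive control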
RanGTP-Impb inh: disruptors of Ran-importin-beta complex formation – biochemical, FRET, CFP-Ran, YFP-importin-beta, homogeneous, primary screen | 1.1% of 300,000 active | inhibition, % (concentration not given with the values) | cell-free CFP-Ran/YFP-importin-beta FRET ratio;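 active means more than half of the replicate wells show a fall in the fluorescence ratio signal beyond about 16%, limit read from the data, passing the limit was not always enough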
Hits are given with their value; . = inactive; ? = inconclusive; / = no result given; + = active, no number.

SMILES	p97 inhibitor	TbHK1 inh	Runt-SMMHC FRET	Hck Nef HTS	Runt-CBFb FRET	RanGTP-Impb inh
COc1c(O)cc2c(c1O)[C@@H]1O[C@H](CO)[C@@H](O)[C@H](O)C1OC2=O (stereo partly specified)	/	/	/	/	/	.
COCCn1c(=N)c(C(=O)NCCc2ccc(OC)cc2)cc2c(=O)n3cccc(C)c3nc21	.	.	114	.	108	78
CN(C)CCNc1c2c(c(C#N)c3nc4ccccc4n13)CCCC2	.	.	62	.	.	.
COC(=O)C1=C(NC(=O)c2ccc(Br)cc2)CCS1	.	.	.	.	.	.
O=C(O)CNc1nc(Cl)ccc1[N+](=O)[O-]	.	.	.	.	.	.
CCCCNC(=O)CCC(=O)Nc1ccc2nc(N3CCOCC3)cc(C)c2c1	.	.	.	.	.	.
COCCn1c(=NC(=O)c2ccc(S(=O)(=O)N3CCc4ccccc4C3)cc2)sc2cc(S(N)(=O)=O)ccc21	.	.	.	.	.	.
CC1CC1c1ccc(/C=C(\C#N)C(=O)Nc2cc(Cl)ccc2Cl)o1 (stereo unspecified)	.	.	.	.	.	24
S=C(NCc1ccco1)N1CCOCC1	.	.	.	.	.	22
COc1ccc(OC)c(NC(=O)CN(C)S(=O)(=O)c2ccc(Cl)cc2)c1	.	.	.	.	.	.
CCCc1cc(NCCCCO)n2c(nc3ccccc32)c1C#N	.	.	53.9	96.9	.	42.9
COc1cccc(-c2c3c([nH]c(=O)c2C#N)CCc2cc(OC)ccc2-3)c1	.	.	80.2	.	89.3	93.9
COCCNc1oc(/C=C/c2ccccc2)nc1C#N	.	.	.	67.0	.	.
CCc1cc2c(CN3CCN(CC)CC3)cc(=O)oc2cc1O	.	.	61	.	.	115
CCC1(c2ccccc2)NC(=O)N(CC(=O)Nc2ccc(S(=O)(=O)N3CC(C)CC(C)C3)cc2)C1=O (stereo unspecified)	/	/	/	/	/	.
CC(C)OC(=O)c1sc2nc(-c3ccccc3)ccc2c1N	.	.	.	.	.	20.2
N=c1c(C(=O)NC2CCCCC2)cc2c(=O)n3ccccc3nc2n1Cc1ccco1	/	/	/	/	/	64.6
O=C(NC1CCCCC1)C1CCN(S(=O)(=O)N2CCCCCC2)CC1	.	.	.	.	.	.
NC(=S)N=Nc1c(O)n(CC(=O)Nc2ccccc2)c2ccccc12	/	/	/	/	/	.
CCc1ccc(Nc2nnc(SCC(=O)NCCN3C(=O)CSC3=O)s2)cc1	.	.	.	.	.	.
COc1cc(/C=N/N2C(=O)CSC2=S)cc(Br)c1O	.	.	.	76	.	/
CCNC(=S)/N=C(/Nc1ccccc1)Nc1nc(C)cc(C)n1	.	.	.	.	.	?
CCN(CC)CCCNc1cc(C(F)(F)F)c(C#N)c2nc3ccccc3n12	/	/	/	/	/	117
Cc1cc(N)ccc1N1CCCC1	16.8	.	.	.	.	.
Cc1ccc(NS(=O)(=O)c2ccc3c(c2)NC(=O)CCS3)cc1C	/	/	/	/	/	.
SMILES	p97 inhibitor	TbHK1 inh	Runt-SMMHC FRET	Hck Nef HTS	Runt-CBFb FRET	RanGTP-Impb inh
O=c1cc(N2CCc3ccccc3C2)[nH]c(=O)n1-c1ccccc1Cl	.	.	.	.	.	79.6
c1ccc(-c2ccc(-c3nccc4ccccc34)[nH]2)cc1	.	.	61	57	.	/
CC(=O)c1cccc(NC(=O)C(C)OC(=O)c2cccc(-n3cnnn3)c2)c1 (stereo unspecified)	/	/	/	/	/	.
COc1ccc(CNC(=O)CCCC(=O)Nc2cccc(Br)c2)cc1	/	/	/	/	/	.
COCC1CCCCN1Cc1cn[nH]c1-c1ccc(OC)cc1OC (stereo unspecified)	.	.	.	.	.	.
Cc1ccc(C)c(CN2C(=O)C3CCCN3c3ccc(S(=O)(=O)N4CCOCC4)cc32)c1 (stereo unspecified)	.	.	.	.	.	.
CC(Oc1ccccc1F)C(=O)NC1CCS(=O)(=O)C1 (stereo unspecified)	/	/	/	/	/	.
COc1ccc2c(c1O)-c1ccccc1CCN(C)C2	.	.	.	.	.	.
Cc1cccc(/C=C(\C(=O)C(=O)O)c2ccc3ccccc3n2)c1	.	.	73	.	.	29
Cc1c(C(=O)NCCN(C)C)oc2ccc(S(=O)(=O)N3CCC4(CC3)OCCO4)cc12	/	/	/	/	/	23
Cc1ccc(CN2CCN(CC(=O)N=Nc3c(O)[nH]c4ccccc34)CC2)cc1	.	.	.	.	.	.
CC(=O)Nc1cccc(NC(=O)C2CC(=O)N(c3ccc(C)cc3)C2)c1 (stereo unspecified)	.	.	.	.	.	.
O=c1[nH]c(N/N=C/c2ccccc2)nc2ccccc12	.	.	50	.	.	?
CCN(CC)S(=O)(=O)c1ccc(C(=O)Nn2cnnc2)cc1	/	/	/	/	/	.
COc1ccc(-c2cc3nc4ccccc4n3c(N)c2C#N)cc1	.	.	.	68	.	.
COc1ccc(-c2ccc(-c3noc(-c4cccs4)n3)c(OC)n2)cc1	.	.	.	.	.	30
Cc1cc(C)cc(N(CCC#N)C(=O)COC(=O)C2CCN(c3ccc(C(F)(F)F)cn3)CC2)c1	/	/	/	/	/	.
CCOC(=O)N1CCN(C(=O)CN(Cc2ccccc2)S(C)(=O)=O)CC1	.	.	.	.	.	.
Cc1cc(OCC(=O)N2CCOCC2)ccc1NC(=O)c1ccccc1C	/	/	/	/	/	.
Cc1cc(-n2c(C)cc(C(=O)CSc3ncnc4ccccc34)c2C)no1	.	.	110	.	.	.
COC(=O)CCCC1=CC2=CC(=O)C(C)(OC(=O)c3cnc4ccccc4n3)C(=O)C2=CO1 (stereo unspecified)	/	/	/	/	/	.
CCOC(=O)CNC(=O)CSc1cc(C)nc2ccc(OC)cc12	.	.	.	.	.	.
C=CCn1c(=N)c(C#N)cc2c(=O)n3ccccc3nc21	.	.	75	.	.	+
Cc1c(O)ccc2c3c(c(=O)oc12)CCCC3	.	.	90	.	75	/
O=C(CN1CCCCC1)Nc1c2c(nc3ccccc13)N(c1ccccc1)CC2	.	.	.	91	.	.
Cc1ccc(CCC(=O)Nc2ccc(C)c(C)c2)o1	/	/	/	/	/	.
COc1ccccc1/C=C/C=N/Nc1cccc(C(=O)O)c1	/	/	/	/	/	76
Cc1ccc2c(n1)sc1c(-c3ccc(Br)cc3)c(C#N)c(N)nc12	.	.	.	.	.	78.7
CCOC(=O)C1CCN(c2nc(C)cc(C)c2C#N)CC1	.	.	.	.	.	.
COc1ccc(C2CC(c3ccccc3)=NN2c2ccc(C(N)=O)cc2)cc1 (stereo unspecified)	/	/	/	/	/	.

From PubChem BioAssay
